Source: ChEMBL document CHEMBL3286099, “Synthesized quercetin derivatives stimulate melanogenesis in B16 melanoma cells by influencing the expression of melanin biosynthesis proteins MITF and p38 MAPK” (Bioorg Med Chem, 2014)
Activity calls are given as the source filed them. The calls are words filed in the database; no cut-off is given here.

Assays:
B16-F0 [1] = test: Intracellular melanogenesis-stimulating activity in mouse B16F0 cells at 100 uM after 72 hrs by spectrophotometry relative to control; type: functional
B16-F0 [2] = test: Intracellular melanogenesis-stimulating activity in mouse B16F0 cells after 72 hrs by spectrophotometry relative to control; type: functional, cell-based
How it was run: (§1)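 Cells were seeded at 5.0 × 10⁴ cells/well, adhered for 24 h, then treated with compound for 72 h. After a PBS wash, cells were lysed in 1 M NaOH at 100 °C for 30 min to solubilize melanin. Lysate absorbance at 405 nm served as the intracellular melanin index, expressed as % of DMSO control. Experiments were done twice.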

[3] = Cytotoxicity against mouse B16F0 cells assessed as cell viability at 100 uM after 72 hrs by MTT assay; type: cell-based; details: read-out: Activity
How it was run: (§2)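 B16-F0 cells were seeded at 5.0 × 10⁴ cells/well and allowed to adhere for 24 h at 37 °C. They were exposed for 72 h to compound at 200–10 µM or 50–6.25 µM, depending on compound series. MTT (5 mg/mL stock in PBS) was added for 4 h at 37 °C in 5% CO₂, then dissolved in isopropanol/0.04 N HCl and read at 590 nm. Viability is % of DMSO control; experiments were done twice.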

B16-F0 [4] = test: Intracellular melanogenesis-stimulating activity in mouse B16F0 cells at 10 uM after 72 hrs by spectrophotometry relative to control; type: functional
B16-F0 [5] = test: Intracellular melanogenesis-stimulating activity in mouse B16F0 cells at 200 uM after 72 hrs by spectrophotometry relative to control; type: functional
B16-F0 [6] = test: Extracellular melanogenesis-stimulating activity in mouse B16F0 cells at 10 uM after 72 hrs by spectrophotometry relative to control; type: functional
How it was run: (§3)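 B16-F0 cells in DMEM with 10% FBS were seeded at 5.0 × 10⁴ cells/well and adhered for 24 h. They were treated for 72 h at 200–10 µM or 50–6.25 µM, depending on compound series. Absorbance of the collected culture medium at 510 nm gave extracellular melanin, expressed as % of DMSO-treated control. Experiments were done twice.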

[7] = Cytotoxicity against mouse B16F0 cells assessed as cell viability at 200 uM after 72 hrs by MTT assay; type: cell-based; details: read-out: Activity; how it was run: as §2
B16-F0 [8] = test: Extracellular melanogenesis-stimulating activity in mouse B16F0 cells at 100 uM after 72 hrs by spectrophotometry relative to control; type: functional; how it was run: as §3
[9] = Cytotoxicity against mouse B16F0 cells assessed as cell viability at 10 uM after 72 hrs by MTT assay; type: cell-based; details: read-out: Activity; how it was run: as §2
B16-F0 [10] = test: Extracellular melanogenesis-stimulating activity in mouse B16F0 cells at 200 uM after 72 hrs by spectrophotometry relative to control; type: functional; how it was run: as §3
[11] = Cytotoxicity against mouse B16F0 cells assessed as cell viability at 25 uM after 72 hrs by MTT assay; type: cell-based; details: read-out: Activity; how it was run: as §2
B16-F0 [12] = test: Intracellular melanogenesis-stimulating activity in mouse B16F0 cells at 25 uM after 72 hrs by spectrophotometry relative to control; type: functional; how it was run: as §1
B16-F0 [13] = test: Extracellular melanogenesis-stimulating activity in mouse B16F0 cells at 12.5 uM after 72 hrs by spectrophotometry relative to control; type: functional; how it was run: as §3
[14] = Cytotoxicity against mouse B16F0 cells assessed as cell viability at 50 uM after 72 hrs by MTT assay; type: cell-based; details: read-out: Activity; how it was run: as §2
B16-F0 [15] = test: Extracellular melanogenesis-stimulating activity in mouse B16F0 cells at 50 uM after 72 hrs by spectrophotometry relative to control; type: functional; how it was run: as §3
B16-F0 [16] = test: Extracellular melanogenesis-stimulating activity in mouse B16F0 cells at 25 uM after 72 hrs by spectrophotometry relative to control; type: functional; how it was run: as §3
B16-F0 [17] = test: Intracellular melanogenesis-stimulating activity in mouse B16F0 cells at 50 uM after 72 hrs by spectrophotometry relative to control; type: functional; how it was run: as §1
B16-F0 [18] = test: Intracellular melanogenesis-stimulating activity in mouse B16F0 cells at 12.5 uM after 72 hrs by spectrophotometry relative to control; type: functional; how it was run: as §1
[19] = Cytotoxicity against mouse B16F0 cells assessed as cell viability at 12.5 uM after 72 hrs by MTT assay; type: cell-based; details: read-out: Activity; how it was run: as §2
B16-F0 [20] = test: Extracellular melanogenesis-stimulating activity in mouse B16F0 cells at 6.25 uM after 72 hrs by spectrophotometry relative to control; type: functional; how it was run: as §3
[21] = Cytotoxicity against mouse B16F0 cells assessed as cell viability at 6.25 uM after 72 hrs by MTT assay; type: cell-based; details: read-out: Activity; how it was run: as §2
B16-F0 [22] = test: Intracellular melanogenesis-stimulating activity in mouse B16F0 cells at 6.25 uM after 72 hrs by spectrophotometry relative to control; type: functional; how it was run: as §1
B16-F0 [23] = test: Induction of melanogenesis-stimulating activity in mouse B16F0 cells assessed as increase in MITF protein expression after 72 hrs by Western blotting analysis; type: functional, cell-based
How it was run: (§4)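 B16 cells were treated for 72 h at 0–12.5 µM and lysed in RIPA with protease inhibitors (0 °C, 30 min). Lanes held 10 µg protein on 10% SDS–PAGE, transferred to PVDF and blocked with 2% BSA/TBST at 4 °C overnight. Primaries ran 2 h: MITF 1:1000, tyrosinase, TRP-1 and p-p38 1:200, TRP-2 and p38 1:100. HRP secondary was 1:5000 for 2 h, with ECL densitometry. GAPDH blotted; three independent experiments.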

B16-F0 [24] = test: Induction of melanogenesis-stimulating activity in mouse B16F0 cells assessed as increase in TRP-1 protein expression after 72 hrs by Western blotting analysis; type: functional, cell-based; how it was run: as §4
B16-F0 [25] = test: Induction of melanogenesis-stimulating activity in mouse B16F0 cells assessed as increase in p-p38 MAPK level after 72 hrs by Western blotting analysis; type: functional, cell-based; how it was run: as §4
B16-F0 [26] = test: Induction of melanogenesis-stimulating activity in mouse B16F0 cells assessed as increase in TRP-2 protein expression after 72 hrs by Western blotting analysis; type: functional, cell-based; how it was run: as §4
B16-F0 [27] = test: Induction of melanogenesis-stimulating activity in mouse B16F0 cells assessed as increase in tyrosinase protein expression after 72 hrs by Western blotting analysis; type: functional, cell-based; how it was run: as §4
B16-F0 [28] = test: Induction of melanogenesis-stimulating activity in mouse B16F0 cells assessed as increase in p38-MAPK protein expression after 72 hrs by Western blotting analysis; type: functional, cell-based; how it was run: as §4

Row | SMILES | viability at 72 h, 25 µM [11] [%] | Activity (B16-F0 [12]) [%] | Activity (B16-F0 [13]) [%] | Activity (B16-F0 [16]) [%] | Activity (B16-F0 [18]) [%] | viability at 72 h, 12.5 µM [19] [%] | Activity (B16-F0 [20]) [%] | viability at 72 h, 6.25 µM [21] [%] | Activity (B16-F0 [22]) [%] | also measured
1 | O=c1c(O[C@@H]2O[C@H](CO)[C@@H](O[C@@H]3O[C@H](CO)[C@@H](O)[C@H](O)[C@H]3O)[C@H](O)[C@H]2O)c(-c2ccc(O)c(O)c2)oc2cc(O)cc(O)c12 |  |  |  |  |  |  |  |  |  | Activity (B16-F0 [1]): 126.8%; Activity (B16-F0 [2]): Dose-dependent effect; viability at 72 h, 100 µM [3]: 93.2%; Activity (B16-F0 [4]): 102.6%; Activity (B16-F0 [5]): 176%; Activity (B16-F0 [6]): 83.3%; viability at 72 h, 200 µM [7]: 81.1%; Activity (B16-F0 [8]): 91%; viability at 72 h, 10 µM [9]: 99.6%; Activity (B16-F0 [10]): 85.2%
2 | CC(=O)Oc1c(-c2ccc(O)c(O)c2)oc2cc(O)cc(O)c2c1=O | 120 | 114.3 | 87.6 | 102.6 | 99 | 110 |  |  |  | viability at 72 h, 50 µM [14]: 110%; Activity (B16-F0 [15]): 126.6%; Activity (B16-F0 [17]): 104.6%
3 | COc1cc(O)c2c(=O)c(O)c(-c3ccc(O)c(O)c3)oc2c1 [RHAMNETIN] | 91.6 | 75.8 | 105.2 | 114.3 | 87.6 | 99.4 | 105.5 | 92.7 | 102.4 | 
4 | COc1ccc(-c2oc3cc(O)cc(O)c3c(=O)c2O)cc1O [TAMARIXETIN] | 101 | 106.9 | 95.1 | 97.9 | 133.5 | 103 | 97.5 | 104 | 125.6 | 
5 | COc1cc(O)c2c(=O)c(O)c(-c3ccc(OC)c(O)c3)oc2c1 [OMBUINE] | 101 | 100.5 | 98 | 100.1 | 106.1 | 101 | 100.5 | 99.7 | 110.2 | 
6 | COc1cc(O)c2c(=O)c(OC)c(-c3ccc(OC)c(O)c3)oc2c1 [AYANIN] | 90.2 | 203.4 | 228 | 298.7 | 181.4 | 102 | 225.5 | 95.3 | 127.7 | Activity (B16-F0 [23]): Dose-dependent effect; Activity (B16-F0 [24]): Dose-dependent effect; Activity (B16-F0 [25]): Dose-dependent effect; Activity (B16-F0 [26]): Dose-dependent effect; Activity (B16-F0 [27]): Dose-dependent effect; Activity (B16-F0 [28]): inactive
